{"data": "Assay results pooled from the literature", "observed": "enzyme activity", "action": "inhibitor", "rep main protease": "Replicase polyprotein 1ab, main protease (rep, Severe acute respiratory syndrome coronavirus 2, UniProt P0DTD1)", "rep papain-like protease": "Replicase polyprotein 1ab, papain-like protease (rep, Severe acute respiratory syndrome coronavirus 2, UniProt P0DTD1)", "note": "Lines come from different studies, so protocols differ."}
{"Structure (SMILES)": "COc1cc(C)cc2c1C(=O)C=CC2=O", "target": "rep main protease", "setting": "10 µM", "inhibition [%]": 90.4}
{"Structure (SMILES)": "O=C(O)[C@H]1O[C@@H](Oc2cc3oc(-c4ccccc4)cc(=O)c3c(O)c2O)[C@H](O)[C@@H](O)[C@@H]1O", "target": "rep main protease", "setting": "100 µM", "inhibition [%]": 97.6}
{"Structure (SMILES)": "O=[N+]([O-])c1cccc(-c2nc(O)c3ccccc3n2)c1", "target": "rep main protease", "setting": "20 µM", "inhibition [%]": 22.3}
{"Structure (SMILES)": "CC(=O)N[C@H](CCCCN)C(=O)N[C@H](Cc1c[nH]c2ccccc12)C(=O)N[C@H](CO)C(=O)N[C@H](Cc1ccc(O)cc1)C(=O)N[C@H](CCC(N)=O)C(=O)N1CCC[C@@H]1C(=O)N[C@@H](C(=O)N[C@H](Cc1c[nH]c2ccccc12)C(=O)N[C@H](CC(=O)O)C(=O)N[C@H](Cc1c[nH]c2ccccc12)C(=O)N[C@@H](C(=O)N[C@H](Cc1c[nH]c2ccccc12)C(=O)N[C@H](CO)C(=O)N[C@H](CCC(=O)O)C(=O)N[C@H](Cc1c[nH]cn1)C(=O)N[C@H](C)C(=O)N[C@H](CCCNC(=N)N)C(N)=O)[C@H](C)O)[C@H](C)O", "target": "rep main protease", "test": "fluorescence", "setting": "140 µM", "inhibition [%]": 100}
{"Structure (SMILES)": "Cc1cc(O)c2c(c1)C(=O)C=CC2=O", "target": "rep main protease", "setting": "10 µM", "inhibition [%]": 103}
{"Structure (SMILES)": "COc1cc(-c2oc3cc(O)cc(O)c3c(=O)c2O)ccc1O", "target": "rep main protease", "test": "FRET", "setting": "10 µM, 10 min", "inhibition [%]": "25 to 50"}
{"Structure (SMILES)": "Cc1ccc2nc(Cl)c(/C=N/NC(=O)c3ccncc3)cc2c1", "target": "rep papain-like protease", "setting": "100 µM", "inhibition [%]": 38.4}
{"Structure (SMILES)": "O=C(CSc1nnc2c(n1)[nH]c1ccccc12)Nc1cccc(S(=O)(=O)N2CCOCC2)c1", "target": "rep main protease", "setting": "100 µg/mL", "inhibition [%]": 0}
{"Structure (SMILES)": "COc1cc(C[C@@H](C)[C@@H](C)Cc2ccc(O)c(OC)c2)ccc1O", "target": "rep main protease", "test": "FRET", "setting": "8 µM", "inhibition [%]": 45}
{"Structure (SMILES)": "O=C1CC(c2c(O)cccc2O)Oc2cc(O)cc(O)c21 (centres unmarked)", "target": "rep main protease", "setting": "20 µM", "inhibition [%]": 26.5}
{"Structure (SMILES)": "O=C(Oc1cncc(Cl)c1)c1cc2c(Cl)cc(Cl)cc2[nH]1", "target": "rep main protease", "test": "fluorescence", "setting": "10 µM, pH 7.2", "inhibition [%]": 100}
{"Structure (SMILES)": "O=C(O)c1cc(O)c2c(c1)C([C@@H]1c3cc(C(=O)O)cc(O)c3C(=O)c3c(O[C@H]4O[C@H](CO)[C@@H](O)[C@H](O)[C@H]4O)cccc31)c1cccc(O[C@H]3O[C@H](CO)[C@@H](O)[C@H](O)[C@H]3O)c1C2=O (some centres unmarked)", "target": "rep main protease", "setting": "20 µM", "inhibition [%]": 103}
{"Structure (SMILES)": "COc1ccc(OC)c2c1C(=O)C=CC2=O", "target": "rep main protease", "setting": "0.1 µM", "inhibition [%]": 8.9}
{"Structure (SMILES)": "CC1(C)C=Cc2cc(-c3coc4cc(O)cc(O)c4c3=O)ccc2O1", "target": "rep main protease", "setting": "8 µM", "inhibition [%]": 11.8}
{"Structure (SMILES)": "COc1c(O)cc(O)c2c(=O)cc(-c3ccccc3)oc12", "target": "rep papain-like protease", "setting": "50 µM", "inhibition [%]": 52}
{"Structure (SMILES)": "Cc1cc(NC(=O)c2cc3c(=O)n4cccc(C)c4nc3n2C)ccc1Br", "target": "rep main protease", "setting": "100 µM", "inhibition [%]": 59}
{"Structure (SMILES)": "O=C(/C=C/c1ccc(O)c(O)c1)OC1CC(OC(=O)/C=C/c2ccc(O)c(O)c2)(C(=O)O)CC(O)C1O (centres unmarked)", "target": "rep papain-like protease", "setting": "50 µM", "inhibition [%]": 14.4}
{"Structure (SMILES)": "Cn1c(C(=O)Nc2ccc3c(c2)OCCO3)cc2c(=O)n3ccccc3nc21", "target": "rep main protease", "setting": "1 mM", "inhibition [%]": 96}
{"Structure (SMILES)": "NC(=O)CCOC1CCN(C(c2ccccc2)c2ccccc2)CC1", "target": "rep main protease", "setting": "20 µM", "inhibition [%]": 11.5}
{"Structure (SMILES)": "Cc1nc(C(=O)N2CC[C@@H]([C@@H]3CCCN3C(=O)c3cc(O)c4ccoc4c3)C2)cc(=O)[nH]1", "target": "rep main protease", "setting": "5 µM", "inhibition [%]": 12.2}
{"Structure (SMILES)": "Cc1ccc2nc(Cl)c(C=Nc3cc(Br)ccn3)cc2c1", "target": "rep papain-like protease", "setting": "10 µM", "inhibition [%]": 4.6}
{"Structure (SMILES)": "O=c1c(O)c(-c2cc(O)c(O)c(O)c2)oc2cc(O)ccc12", "target": "rep main protease", "setting": "10 µM", "inhibition [%]": 62.5}
{"Structure (SMILES)": "CCc1ccc(NC(=O)c2cc3c(=O)n4ccccc4nc3n2C)cc1", "target": "rep main protease", "setting": "1 µM", "inhibition [%]": 11}
